Experimental data taken from ChEMBL document CHEMBL4622944 (Bioorg Med Chem Lett, 2020).

Key:
A549 = experiment: Antiproliferative activity against human A549 cells assessed as reduction in cell viability by MTT assay; format: functional, cell-based
PC-3 = experiment: Antiproliferative activity against human PC3 cells assessed as reduction in cell viability by MTT assay; format: functional, cell-based
HCT-116 [1] = experiment: Antiproliferative activity against human HCT116 cells assessed as reduction in cell viability by MTT assay; format: functional, cell-based
HCT-116 [2] = experiment: Induction of apoptosis in human HCT116 cells assessed as viable cells at 1 uM incubated for 24 hrs by annexin V FITC and propidium iodide staining based flow cytometry analysis (reference value: 80.9 %); format: functional; conditions: HCT-116, 24 h, read-out: Activity
HCT-116 [3] = experiment: Induction of cell cycle arrest in human HCT116 cells assessed as G1 phase at 9 uM incubated for 24 hrs by annexin V and propidium iodide staining based flow cytometry analysis (reference value: 61.81 %); format: functional
Method in brief: (§1)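 HCT116 cells treated 24 h at 0.33, 1.0 or 9.0 µM alongside a non-treated control. Cells were fixed, stained with Annexin-V and propidium iodide, and DNA content was measured by flow cytometry. Percentages of cells in G1, S and G2 phases were quantified.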

HCT-116 [4] = experiment: Induction of apoptosis in human HCT116 cells assessed as late apoptotic cells at 3 uM incubated for 24 hrs by annexin V FITC and propidium iodide staining based flow cytometry analysis (reference value: 11 %); format: functional
HCT-116 [5] = experiment: Induction of cell cycle arrest in human HCT116 cells assessed as G2 phase at 0.33 uM incubated for 24 hrs by annexin V and propidium iodide staining based flow cytometry analysis (reference value: 22.11 %); format: functional; method in brief: as §1
HCT-116 [6] = experiment: Induction of cell cycle arrest in human HCT116 cells assessed as S phase at 0.33 uM incubated for 24 hrs by annexin V and propidium iodide staining based flow cytometry analysis (reference value: 16.08 %); format: functional; method in brief: as §1
HCT-116 [7] = experiment: Induction of cell cycle arrest in human HCT116 cells assessed as S phase at 9 uM incubated for 24 hrs by annexin V and propidium iodide staining based flow cytometry analysis (reference value: 16.08 %); format: functional; method in brief: as §1
HCT-116 [8] = experiment: Induction of apoptosis in human HCT116 cells incubated for 24 hrs by annexin V FITC and propidium iodide staining based flow cytometry analysis; format: functional, cell-based
HCT-116 [9] = experiment: Induction of apoptosis in human HCT116 cells assessed as late apoptotic cells at 1 uM incubated for 24 hrs by annexin V FITC and propidium iodide staining based flow cytometry analysis (reference value: 11 %); format: functional
HCT-116 [10] = experiment: Induction of cell cycle arrest in human HCT116 cells assessed as G2 phase at 9 uM incubated for 24 hrs by annexin V and propidium iodide staining based flow cytometry analysis (reference value: 22.11 %); format: functional; method in brief: as §1
HCT-116 [11] = experiment: Induction of apoptosis in human HCT116 cells assessed as necrotic cells at 3 uM incubated for 24 hrs by annexin V FITC and propidium iodide staining based flow cytometry analysis (reference value: 0.2 %); format: functional
HCT-116 [12] = experiment: Induction of apoptosis in human HCT116 cells assessed as necrotic cells at 9 uM incubated for 24 hrs by annexin V FITC and propidium iodide staining based flow cytometry analysis (reference value: 0.2 %); format: functional
HCT-116 [13] = experiment: Induction of cell cycle arrest in human HCT116 cells assessed as G1 phase at 0.33 uM incubated for 24 hrs by annexin V and propidium iodide staining based flow cytometry analysis (reference value: 61.81 %); format: functional; method in brief: as §1
HCT-116 [14] = experiment: Induction of cell cycle arrest in human HCT116 cells assessed as G2 phase at 1 uM incubated for 24 hrs by annexin V and propidium iodide staining based flow cytometry analysis (reference value: 22.11 %); format: functional; method in brief: as §1
HCT-116 [15] = experiment: Inhibition of cell migration in human HCT116 cells assessed as inhibition of wound healing rate measured upto 48 hrs by phase contrast microscopy; format: functional, cell-based
Method in brief: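 Wound-healing scratch assay in HCT116 monolayers treated at 0.3 and 3 µM versus blank control. Phase-contrast images were taken at 0, 24 and 48 h, and the wound-healing rate was assessed.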

HCT-116 [16] = experiment: Induction of apoptosis in human HCT116 cells assessed as late apoptotic cells at 9 uM incubated for 24 hrs by annexin V FITC and propidium iodide staining based flow cytometry analysis (reference value: 11 %); format: functional
HCT-116 [17] = experiment: Induction of apoptosis in human HCT116 cells assessed as viable cells at 9 uM incubated for 24 hrs by annexin V FITC and propidium iodide staining based flow cytometry analysis (reference value: 80.9 %); format: functional; conditions: HCT-116, 24 h, read-out: Activity
HCT-116 [18] = experiment: Induction of apoptosis in human HCT116 cells assessed as early apoptotic cells at 1 uM incubated for 24 hrs by annexin V FITC and propidium iodide staining based flow cytometry analysis (reference value: 7.9%); format: functional
HCT-116 [19] = experiment: Induction of apoptosis in human HCT116 cells assessed as necrotic cells at 1 uM incubated for 24 hrs by annexin V FITC and propidium iodide staining based flow cytometry analysis (reference value: 0.2 %); format: functional
HCT-116 [20] = experiment: Induction of apoptosis in human HCT116 cells assessed as total apoptotic cells at 9 uM incubated for 24 hrs by annexin V FITC and propidium iodide staining based flow cytometry analysis (reference value: 18.9%); format: functional
HCT-116 [21] = experiment: Induction of cell cycle arrest in human HCT116 cells assessed as S phase at 1 uM incubated for 24 hrs by annexin V and propidium iodide staining based flow cytometry analysis (reference value: 16.08 %); format: functional; method in brief: as §1
HCT-116 [22] = experiment: Induction of cell cycle arrest in human HCT116 cells assessed as G1 phase at 1 uM incubated for 24 hrs by annexin V and propidium iodide staining based flow cytometry analysis (reference value: 61.81 %); format: functional; method in brief: as §1
HCT-116 [23] = experiment: Induction of apoptosis in human HCT116 cells assessed as early apoptotic cells at 3 uM incubated for 24 hrs by annexin V FITC and propidium iodide staining based flow cytometry analysis (reference value: 7.9 %); format: functional
HCT-116 [24] = experiment: Induction of apoptosis in human HCT116 cells assessed as early apoptotic cells at 9 uM incubated for 24 hrs by annexin V FITC and propidium iodide staining based flow cytometry analysis (reference value: 7.9 %); format: functional
HCT-116 [25] = experiment: Induction of apoptosis in human HCT116 cells assessed as viable cells at 3 uM incubated for 24 hrs by annexin V FITC and propidium iodide staining based flow cytometry analysis (reference value: 80.9 %); format: functional; conditions: HCT-116, 24 h, read-out: Activity

`Cn1c(=O)c(=O)n(C2CCCC2)c2nc(N/N=C/c3ccc(F)cc3F)ncc21` was tested, and the IC50 (A549) was 18.3 µM, the IC50 (PC-3) was 13.2 µM and the IC50 (HCT-116 [1]) was 19.8 µM.

Compound `Cn1c(=O)c(=O)n(C2CCCC2)c2nc(N/N=C/c3ccc(F)cc3Cl)ncc21` has an IC50 (A549) of 11 µM, an IC50 (PC-3) of 15.2 µM and an IC50 (HCT-116 [1]) of 13.8 µM.

Work on `COc1cccc(/C=N/Nc2ncc3c(n2)n(C2CCCC2)c(=O)c(=O)n3C)c1` yielded an IC50 (A549) of 27.4 µM, an IC50 (PC-3) of 20.7 µM and an IC50 (HCT-116 [1]) of 45.8 µM.

With `Cn1c(=O)c(=O)n(C2CCCC2)c2nc(N/N=C/c3ccccc3F)ncc21` the IC50 (A549) was 31.2 µM, the IC50 (PC-3) was 27.6 µM and the IC50 (HCT-116 [1]) was 20.7 µM.

For `Cc1ccc(/C=N/Nc2ncc3c(n2)n(C2CCCC2)c(=O)c(=O)n3C)cc1C`, the IC50 (A549) was 30.2 µM, the IC50 (PC-3) was 39 µM and the IC50 (HCT-116 [1]) was 62.9 µM.

Work on `Cc1cc(C)c(/C=N/Nc2ncc3c(n2)n(C2CCCC2)c(=O)c(=O)n3C)c(C)c1` yielded an IC50 (A549) of 12 µM, an IC50 (PC-3) of 13.9 µM and an IC50 (HCT-116 [1]) of 7.92 µM.

`Cn1c(=O)c(=O)n(C2CCCC2)c2nc(N/N=C/c3ccc(OC(F)(F)F)cc3)ncc21` was tested, and the IC50 (A549) was 12.9 µM, the IC50 (PC-3) was 7.18 µM and the IC50 (HCT-116 [1]) was 6.15 µM.

With `COc1ccc(/C=N/Nc2ncc3c(n2)n(C2CCCC2)c(=O)c(=O)n3C)cc1` the IC50 (A549) was > 100 µM, the IC50 (PC-3) was 26.2 µM and the IC50 (HCT-116 [1]) was 36.1 µM.

`Cn1c(=O)c(=O)n(C2CCCC2)c2nc(N/N=C/c3ccc(Cl)cc3)ncc21` showed an IC50 (A549) of 6.89 µM, an IC50 (PC-3) of 8.42 µM and an IC50 (HCT-116 [1]) of 9.81 µM.

Work on `Cn1c(=O)c(=O)n(C2CCCC2)c2nc(N/N=C/c3ccc(S(C)(=O)=O)cc3)ncc21` yielded an IC50 (A549) of 84.5 µM, an IC50 (PC-3) of 26.6 µM and an IC50 (HCT-116 [1]) of 86.6 µM.

Compound `Cn1c(=O)c(=O)n(C2CCCC2)c2nc(N/N=C/c3cc(C(F)(F)F)cc(C(F)(F)F)c3)ncc21` has a viability at 1 µM (HCT-116 [2]) of 78.1%, an Activity (HCT-116 [3]) of 67.2% and an IC50 (A549) of 3.23 µM. For the same compound, the Activity (HCT-116 [4]) was 12.2%, the Activity (HCT-116 [5]) was 17.31% and the Activity (HCT-116 [6]) was 20%. For the same compound, the Activity (HCT-116 [7]) was 11.41%, the Activity (HCT-116 [8]) was “Dose-dependent effect” and the Activity (HCT-116 [9]) was 11.1%. The Activity (HCT-116 [10]) was 21.39%, the Activity (HCT-116 [11]) was 0.2% and the Activity (HCT-116 [12]) was 0.4%. For the same compound, the Activity (HCT-116 [13]) was 62.69%, the Activity (HCT-116 [14]) was 17.98% and the IC50 (PC-3) was 8.2 µM. For the same compound, the inhibition (HCT-116 [15]) was “Dose-dependent effect”, the Activity (HCT-116 [16]) was 18% and the viability at 9 µM (HCT-116 [17]) was 61.3%. For the same compound, the Activity (HCT-116 [18]) was 10.3%, the Activity (HCT-116 [19]) was 0.5% and the Activity (HCT-116 [20]) was 38.3%. The Activity (HCT-116 [21]) was 16.56%, the Activity (HCT-116 [22]) was 65.46% and the IC50 (HCT-116 [1]) was 4.36 µM. For the same compound, the Activity (HCT-116 [23]) was 10.2%, the Activity (HCT-116 [24]) was 20.3% and the viability at 3 µM (HCT-116 [25]) was 77.4%.

In the case of `Cn1c(=O)c(=O)n(C2CCCC2)c2nc(N/N=C/c3ccc(O)c(F)c3)ncc21`, the IC50 (A549) is reported as 97.8 µM, the IC50 (PC-3) is reported as 85.2 µM and the IC50 (HCT-116 [1]) is reported as 59.3 µM.

`Cn1c(=O)c(=O)n(C2CCCC2)c2nc(N/N=C/c3cccc(Cl)c3Cl)ncc21` gave an IC50 (A549) of 39.1 µM, an IC50 (PC-3) of 17.2 µM and an IC50 (HCT-116 [1]) of 26.4 µM.

`COc1cc(/C=N/Nc2ncc3c(n2)n(C2CCCC2)c(=O)c(=O)n3C)cc(OC)c1OC` gave an IC50 (A549) of 18.3 µM, an IC50 (PC-3) of 17.5 µM and an IC50 (HCT-116 [1]) of 22.9 µM.
